These results are taken from paper PMC3206162 (The international journal of biochemistry & cell biology, 2011).

Where two headings read alike, the source gives them in different places. No end group written: not given here.

For orientation: IC50 means the point on the concentration scale where inhibition reaches its midpoint.

The test system of data set [1] is HUVEC. It counts as cell-based, human. The note with it: 72 h.
Data set [2] has as its system MEC. Nature of the data set: CytoTox-ONE LDH release cytotoxicity assay on MEC. The note with it: 72 h, complete media control = 100%; for LDH level, MEC: 10μM peptide; for LDH activity compared to the control, MEC: 100μM peptide. (In general: LDH leaks from cells whose membrane has failed.)
In data set [3] the test system is MEC. It counts as cell-based, human. Conditions: 72 h.
Data set [4] relates to LEC.
In data set [5] the test system is LEC. The data set can be described thus: CytoTox-ONE LDH release cytotoxicity assay on LEC. Conditions: 72 h, complete media control = 100%.
Data set [6] concerns HUVEC. The data set can be described thus: CytoTox-ONE LDH release cytotoxicity assay on HUVEC. The note with it: 10μM peptide, 72 h.
The test system of a further data set is cell apoptosis. Conditions: cited from earlier work.
In data set [7] the test system is LEC. The data set can be described thus: RTCA E-plate LEC adhesion assay. It counts as cell-based, human. Conditions: read-out: IC50 LEC adhesion; cell index at 1 h; 100, 33, 11, 3.7, 1.2μM. In a few lines:
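LEC seeded at 25,000 cells/well in EGM-2MV medium onto E-plate wells already holding peptide, so the cells dilute the peptide to its final concentration. Plate equilibrated 30 min at room temperature, then loaded into the RTCA system. Cell index analysed at 1 h as the adhesion read-out.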

Data set [8] relates to LEC. It counts as cell-based, human. Conditions: 72 h.
Data set [9] has as its system LEC. The note with it: 20 h.

Molecule LMRKSQILISSWF [SP5028] showed an IC50 in the data set with HUVEC [1] of 58.2 ± 35.2 µM. In addition, in the data set on MEC [2], the “LDH level, MEC” value is on record as “more than 150%” and the “LDH activity compared to the control, MEC” value is “more than 200%”.
In the data set on MEC [3], LLRISLLLIESWLE [SP5033] returned a 50% inhibitory concentration (IC50) of 81.1 ± 37.2 µM. The “LDH activity compared to the control, LEC” value in the data set on LEC [4] is “significant LDH activity”.
For RLRLLTLQSWLL [SP5001], in the data set with MEC [3], the half-inhibitory concentration (IC50) amounted to 52.4 ± 27.8 µM. Further, the “LDH activity compared to the control, LEC” value in the data set on LEC [5] is listed as “significant LDH activity”. The midpoint of inhibition with HUVEC [1], the IC50, lay at 50.7 ± 31.8 µM. Further, in the data set on MEC [2], the “LDH level, MEC” value is “more than 150%” and the “LDH activity compared to the control, MEC” value was “more than 200%”.
LLRLLLLIESWLE [SP5030]: the concentration for half-maximal inhibition (IC50) in the data set on MEC [3] amounted to 93.2 ± 42.3 µM. The “cytotoxic (LDH) activity, HUVEC” value in the data set with HUVEC [6] is “significant cytotoxic activity”.
The like results for LLHISLLLIESRLE [SP5032] were, in that order, 80.1 ± 47.9 µM and “significant cytotoxic activity”.
As to “LLRISLLLIQSWLE [tilted PRL peptide, reference compound]”, in the data set with cell apoptosis (ref Nguyen et al., 2006), the cell apoptosis entry is reported as “led to cell apoptosis”.
With LLRSSLILLQGSWF [SP5031], the IC50 was 83.4 ± 21.9 µM in the data set on MEC [3]; 96.9 ± 34.3 µM in the data set on HUVEC [1]; 24.2 µM with LEC [7]; 158 ± 122 µM in the data set on LEC [8]; 25.1 µM in the data set on LEC [9].

B1: PRL protein: prolactin (PRL) protein (protein, UniProt P01236 29-227, looked up)
Prolactin: LPICPGGAARCQVTLRDLFDRAVVLSHYIHNLSSEMFSEFDKRYTHGRGFITKAINSCHTSSLATPEDKEQAQQMNQKDFLSLIVSILRSWNEPLYHLVTEVRGMQEAPEAILSKAVEIEEQTKRLLEGMELIVSQVHPETKENEIYPVWSGLPSLQMADEESRLSAYYNLLHCLRRDSHKIDNYLKLLKCRIIHNNNC
B1: the “apoptosis in a prostate cancer model” value with cell apoptosis (prostate cancer model, ref Giuffrida et al., 2010) is reported as “induced apoptosis”.
